Data reported in ChEMBL document CHEMBL1811845, “Modulation of GABAA-receptors by honokiol and derivatives: subtype selectivity and structure-activity relationship” (J Med Chem, 2011).

Assays:
[1] = molecular target: T1, GABA-A receptor; GABA-A site (alpha1/beta2 interface) (Homo sapiens, UniProt P14867+P47870); assay: Modulation of GABA Aalpha1beta2 receptor expressed in Xenopus laevis oocytes assessed as potentiation of GABA-induced chloride current at holding potential -70 mV by two-microelectrode voltage clamp technique; assay type: cell-based, Oocyte
T1 sequence (P14867 whole entry): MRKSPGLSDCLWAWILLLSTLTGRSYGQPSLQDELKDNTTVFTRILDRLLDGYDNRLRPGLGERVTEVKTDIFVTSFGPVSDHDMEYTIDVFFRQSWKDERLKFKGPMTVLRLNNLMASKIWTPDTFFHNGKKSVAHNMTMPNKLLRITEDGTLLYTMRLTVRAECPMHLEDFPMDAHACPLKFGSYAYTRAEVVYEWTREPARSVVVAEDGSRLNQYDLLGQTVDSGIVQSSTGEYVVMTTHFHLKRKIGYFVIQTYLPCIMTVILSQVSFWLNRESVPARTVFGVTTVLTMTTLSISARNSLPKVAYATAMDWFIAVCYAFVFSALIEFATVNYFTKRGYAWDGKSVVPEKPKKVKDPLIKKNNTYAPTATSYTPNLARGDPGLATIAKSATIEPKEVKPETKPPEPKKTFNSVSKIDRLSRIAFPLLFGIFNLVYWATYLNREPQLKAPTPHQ
T1 sequence (P47870 whole entry): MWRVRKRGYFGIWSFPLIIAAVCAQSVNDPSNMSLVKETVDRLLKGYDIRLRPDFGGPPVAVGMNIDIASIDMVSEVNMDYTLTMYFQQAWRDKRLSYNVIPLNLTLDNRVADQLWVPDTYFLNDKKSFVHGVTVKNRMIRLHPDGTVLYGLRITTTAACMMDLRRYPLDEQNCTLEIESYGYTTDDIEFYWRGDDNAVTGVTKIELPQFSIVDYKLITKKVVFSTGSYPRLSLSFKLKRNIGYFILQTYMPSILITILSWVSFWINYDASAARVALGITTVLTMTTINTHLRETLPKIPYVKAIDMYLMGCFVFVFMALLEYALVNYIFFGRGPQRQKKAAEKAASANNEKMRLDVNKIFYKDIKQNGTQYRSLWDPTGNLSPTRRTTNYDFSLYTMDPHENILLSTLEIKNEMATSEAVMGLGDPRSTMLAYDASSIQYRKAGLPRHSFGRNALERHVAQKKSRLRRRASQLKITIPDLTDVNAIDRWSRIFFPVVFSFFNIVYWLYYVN
Outline: (§1)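 Stage V–VI Xenopus oocytes, defolliculated with 2 mg/mL collagenase, injected with α(1, 2, 3 or 5) and β2 cRNAs mixed 1:1, then kept at 18 °C in ND96 (pH 7.4). Enhancement = I(GABA+compound)/IGABA − 1. Curves were Hill-fitted for EC50. Bath DMSO was at most 0.3%, matched in controls.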

[2] = Octanol-water partition coefficient, log P of the compound; assay type: physicochemical; details: read-out: logP
[3] = molecular target: T2, Gamma-aminobutyric acid receptor subunit alpha-2/beta-2 (Homo sapiens, UniProt P47869+P47870); assay: Modulation of GABA Aalpha2beta2 receptor expressed in Xenopus laevis oocytes assessed as potentiation of GABA-induced chloride current at holding potential -70 mV by two-microelectrode voltage clamp technique; assay type: cell-based, Oocyte; outline: as §1
T2 sequence (P47870 whole entry): T1 sequence (P47870 whole entry)
T2 sequence (P47869 whole entry): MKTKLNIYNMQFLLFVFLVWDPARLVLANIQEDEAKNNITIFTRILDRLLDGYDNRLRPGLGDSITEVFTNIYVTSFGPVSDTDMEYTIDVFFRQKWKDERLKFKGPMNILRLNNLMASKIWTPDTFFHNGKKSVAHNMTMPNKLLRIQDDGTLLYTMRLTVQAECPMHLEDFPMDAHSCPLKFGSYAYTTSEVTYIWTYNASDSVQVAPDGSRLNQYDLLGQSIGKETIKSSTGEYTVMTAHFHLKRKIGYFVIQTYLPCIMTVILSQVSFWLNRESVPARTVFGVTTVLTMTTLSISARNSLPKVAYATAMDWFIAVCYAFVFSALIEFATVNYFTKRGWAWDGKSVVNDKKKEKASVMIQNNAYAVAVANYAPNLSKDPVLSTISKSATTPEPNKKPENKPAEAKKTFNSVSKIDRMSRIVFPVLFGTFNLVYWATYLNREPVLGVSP

[4] = molecular target: T3, Gamma-aminobutyric acid receptor subunit alpha-3/ beta-2 (Homo sapiens, UniProt P34903+P47870); assay: Modulation of GABA Aalpha3beta2 receptor expressed in Xenopus laevis oocytes assessed as potentiation of GABA-induced chloride current at holding potential -70 mV by two-microelectrode voltage clamp technique; assay type: cell-based, Oocyte; outline: as §1
T3 sequence (P47870 whole entry): T1 sequence (P47870 whole entry)
T3 sequence (P34903 whole entry): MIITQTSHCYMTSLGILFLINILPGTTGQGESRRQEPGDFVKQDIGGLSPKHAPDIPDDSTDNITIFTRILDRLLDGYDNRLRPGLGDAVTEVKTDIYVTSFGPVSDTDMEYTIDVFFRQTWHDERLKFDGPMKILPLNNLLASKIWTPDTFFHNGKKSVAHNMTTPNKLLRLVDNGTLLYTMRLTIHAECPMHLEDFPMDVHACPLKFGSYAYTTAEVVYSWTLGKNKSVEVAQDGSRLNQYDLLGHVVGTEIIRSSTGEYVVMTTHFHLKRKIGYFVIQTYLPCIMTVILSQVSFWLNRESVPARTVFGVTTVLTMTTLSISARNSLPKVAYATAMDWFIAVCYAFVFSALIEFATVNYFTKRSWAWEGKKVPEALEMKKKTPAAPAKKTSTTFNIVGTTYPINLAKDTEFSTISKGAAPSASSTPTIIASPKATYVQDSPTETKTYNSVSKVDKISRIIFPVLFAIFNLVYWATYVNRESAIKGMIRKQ

[5] = molecular target: T4, Gamma-aminobutyric acid receptor subunit alpha-5/beta-2 (Homo sapiens, UniProt P31644+P47870); assay: Modulation of GABA Aalpha5beta2 receptor expressed in Xenopus laevis oocytes assessed as potentiation of GABA-induced chloride current at holding potential -70 mV by two-microelectrode voltage clamp technique; assay type: cell-based, Oocyte; outline: as §1
T4 sequence (P47870 whole entry): T1 sequence (P47870 whole entry)
T4 sequence (P31644 whole entry): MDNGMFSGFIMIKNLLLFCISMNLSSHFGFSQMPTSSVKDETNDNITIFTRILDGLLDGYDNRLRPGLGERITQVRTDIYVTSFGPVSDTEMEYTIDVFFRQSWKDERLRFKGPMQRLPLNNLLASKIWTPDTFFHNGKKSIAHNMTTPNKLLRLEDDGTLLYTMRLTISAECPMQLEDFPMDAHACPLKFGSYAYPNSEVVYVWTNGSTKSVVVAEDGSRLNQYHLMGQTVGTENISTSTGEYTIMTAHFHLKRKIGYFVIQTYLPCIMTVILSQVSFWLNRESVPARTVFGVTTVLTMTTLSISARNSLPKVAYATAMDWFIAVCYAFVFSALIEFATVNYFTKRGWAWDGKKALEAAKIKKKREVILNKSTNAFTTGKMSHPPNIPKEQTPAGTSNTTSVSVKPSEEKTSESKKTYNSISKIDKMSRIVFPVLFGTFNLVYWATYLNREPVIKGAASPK

[6] = molecular target: T5, GABA-A receptor; GABA-A site (alpha1/beta2 interface) (Homo sapiens) (UniProt P14867+P47870); assay: Modulation of GABA Aalpha1beta2 receptor expressed in Xenopus laevis oocytes assessed as potentiation of GABA-induced chloride current at holding potential -70 mV by two-microelectrode voltage clamp technique relative to GABA; assay type: cell-based; details: Oocyte
Outline: (§2)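 Oocytes were injected with α1, α2, α3 or α5 plus β2 cRNA at a 1:1 ratio and stored at 18 °C in ND96, pH 7.4. Enhancement was (I(GABA+compound)/IGABA)−1, and concentration-response data were Hill-fitted for EC50 and nH. Matched DMSO was ≤0.3%.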

[7] = molecular target: Gamma-aminobutyric acid receptor subunit alpha-2/beta-2 (Homo sapiens) (UniProt P47870+P47869); assay: Modulation of GABA Aalpha2beta2 receptor expressed in Xenopus laevis oocytes assessed as potentiation of GABA-induced chloride current at holding potential -70 mV by two-microelectrode voltage clamp technique relative to GABA; assay type: cell-based; details: Oocyte; outline: as §2
[8] = molecular target: Gamma-aminobutyric acid receptor subunit alpha-3/ beta-2 (Homo sapiens) (UniProt P47870+P34903); assay: Modulation of GABA Aalpha3beta2 receptor expressed in Xenopus laevis oocytes assessed as potentiation of GABA-induced chloride current at holding potential -70 mV by two-microelectrode voltage clamp technique relative to GABA; assay type: cell-based; details: Oocyte; outline: as §2
[9] = molecular target: Gamma-aminobutyric acid receptor subunit alpha-5/beta-2 (Homo sapiens) (UniProt P47870+P31644); assay: Modulation of GABA Aalpha5beta2 receptor expressed in Xenopus laevis oocytes assessed as potentiation of GABA-induced chloride current at holding potential -70 mV by two-microelectrode voltage clamp technique relative to GABA; assay type: cell-based; details: Oocyte; outline: as §2
[10] = molecular target: T5, GABA-A receptor; GABA-A site (alpha1/beta2 interface) (Homo sapiens); assay: Modulation of GABA Aalpha1beta2 receptor expressed in Xenopus laevis oocytes assessed as potentiation of GABA-induced chloride current at holding potential -70 mV at 30 uM by two-microelectrode voltage clamp technique relative to GABA; assay type: cell-based; details: Oocyte
Outline: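 Single-concentration screen at 30 μM on α1β2 receptors (cRNA 1:1) in Xenopus oocytes. Enhancement was (I(GABA+compound)/IGABA)−1. DMSO was matched in control and test solutions, maximum 0.3% in the bath.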

[11] = tested on: Oocyte; assay: Modulation of GABA alpha1beta2gamma2s receptor expressed in Xenopus laevis oocytes assessed as potentiation of GABA-induced chloride current at holding potential -70 mV at 300 nM by two-microelectrode voltage clamp technique relative to GABA; assay type: cell-based
Outline: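 Xenopus oocytes were injected with α1, β2 and γ2s cRNAs mixed 1:1:10 and stored at +18 °C in ND96 at pH 7.4. Chloride current was recorded by two-electrode voltage clamp at -70 mV and ambient temperature. Compound was co-applied with GABA at 3–7% of maximal current, set for each oocyte. Enhancement was calculated as (I(GABA+compound)/IGABA) − 1 with matched DMSO.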

Row | Structure (SMILES) | EC50 [1] | logP [2] | EC50 [3] | EC50 [4] | EC50 [5] | Smax [6] | Smax [7] | Smax [8] | Smax [9] | Activity [10] | Activity [11]
1 | C=CCc1cc(NC(C)=O)c(O)c(-c2ccc(OC)c(CC=C)c2)c1 | 3.8 µM | 4.75 | 7.9 µM | 9 µM | 2.3 µM | 2600% | 5200% | 3670% | 1010% | 2630% | –
2 | CCCc1cc(N)c(O)c(-c2ccc(OC)c(CCC)c2)c1 | 9.2 µM | 5.38 | 3.2 µM | 8.4 µM | 5.3 µM | 2260% | 2980% | 2380% | 1870% | 2020% | –
3 | CN1C(=O)CN=C(c2ccccc2)c2cc(Cl)ccc21 | – | – | – | – | – | – | – | – | – | – | 104%
